ChEMBL document CHEMBL1629491, “Post Groebke-Blackburn multicomponent protocol: synthesis of new polyfunctional imidazo[1,2-a]pyridine and imidazo[1,2-a]pyrimidine derivatives as potential antimicrobial agents” (2010)
In brackets after ≈: the same amount, converted by molar mass.

How the values were obtained:
Format in all cases: functional
Escherichia coli = test: Antimicrobial activity against Escherichia coli after 24 hrs […]
Method in brief: (§1)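 Broth microdilution MIC. Bacteria were grown in Luria broth (1% tryptone, 0.5% yeast extract, 0.5% NaCl, pH 7.2) at 37 °C for 24 h. Mid-log cultures were read at OD540 and diluted to OD 0.004 (5 × 10⁵ CFU/mL) before inoculation. Compounds in DMSO were given as eleven twofold serial dilutions, and plates were incubated at 37 °C for 24 h. MIC was the lowest concentration with no visible growth by turbidity. Cefixime, amoxicillin and vancomycin were the positive controls.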

Enterococcus faecalis = test: Antimicrobial activity against Enterococcus faecalis after 24 hrs […]; method in brief: as §1
Klebsiella aerogenes = test: Antimicrobial activity against Enterobacter aerogenes after 24 hrs […]; method in brief: as §1
Priestia megaterium = test: Antimicrobial activity against Bacillus megaterium after 24 hrs […]; method in brief: as §1
Pseudomonas aeruginosa = test: Antimicrobial activity against Pseudomonas aeruginosa after 24 hrs […]; method in brief: as §1
Staphylococcus aureus = test: Antimicrobial activity against Staphylococcus aureus after 24 hrs […]; method in brief: as §1

SMILES | MIC (Escherichia coli) [µg/mL] | MIC (Enterococcus faecalis) [µg/mL] | MIC (Klebsiella aerogenes) [µg/mL] | MIC (Priestia megaterium) [µg/mL] | MIC (Pseudomonas aeruginosa) [µg/mL] | MIC (Staphylococcus aureus) [µg/mL]
O=[N+]([O-])c1ccc2nc(-c3ccc4nc(-c5ccc(Br)cc5)c(Nc5ccccc5)n4c3)[nH]c2c1 | 11.3 (≈ 21.5 µM) | 13.4 (≈ 25.4 µM) | 12.8 (≈ 24.5 µM) | 17.5 (≈ 33.4 µM) | 14.5 (≈ 27.6 µM) | 10.3 (≈ 19.6 µM)
Cc1ccc(-c2nc3ccc(-c4nc5ccc(Oc6ccccc6)cc5[nH]4)cn3c2Nc2ccccc2)cc1 | 34.8 (≈ 68.5 µM) | 46.5 (≈ 91.6 µM) | 57.3 (≈ 113 µM) | 65.5 (≈ 129 µM) | 45.4 (≈ 89.5 µM) | 54.9 (≈ 108 µM)
Cc1ccc(-c2nc3ccc(-c4nc5ccc(Br)cc5[nH]4)cn3c2Nc2ccccc2)cc1 | 3.18 (≈ 6.43 µM) | 6.28 (≈ 12.7 µM) | 7.15 (≈ 14.5 µM) | 14 (≈ 28.2 µM) | 5.22 (≈ 10.6 µM) | 5.11 (≈ 10.3 µM)
Fc1ccc2nc(-c3ccc4nc(-c5ccc(Oc6ccccc6)cc5)c(Nc5ccccc5)n4c3)[nH]c2c1 | 10.7 (≈ 20.9 µM) | 15.3 (≈ 29.9 µM) | 11.5 (≈ 22.6 µM) | 21.6 (≈ 42.2 µM) | 12.4 (≈ 24.3 µM) | 12.1 (≈ 23.7 µM)
Brc1ccc(-c2nc3ccc(-c4nc5ccc(Oc6ccccc6)cc5[nH]4)cn3c2Nc2ccccc2)cc1 | 31.8 (≈ 55.6 µM) | 44.7 (≈ 78.1 µM) | 58.5 (≈ 102 µM) | 58.7 (≈ 102 µM) | 41.1 (≈ 71.8 µM) | 56.2 (≈ 98.1 µM)
Cc1ccc2nc(-c3ccc4nc(-c5ccc(Br)cc5)c(Nc5ccccc5)n4c3)[nH]c2c1 | 10.3 (≈ 20.9 µM) | 13.6 (≈ 27.6 µM) | 11.8 (≈ 23.8 µM) | 18.6 (≈ 37.6 µM) | 13.4 (≈ 27 µM) | 9.51 (≈ 19.2 µM)
Brc1ccc(-c2cnc(-c3ccc4nc(-c5ccc(Oc6ccccc6)cc5)c(Nc5ccccc5)n4c3)[nH]2)cc1 | 12.2 (≈ 20.4 µM) | 13.7 (≈ 22.9 µM) | 10.7 (≈ 17.9 µM) | 19.9 (≈ 33.2 µM) | 11.8 (≈ 19.7 µM) | 10.2 (≈ 17.1 µM)
Brc1ccc(-c2nc3ccc(-c4ncc(-c5ccc(Oc6ccccc6)cc5)[nH]4)cn3c2Nc2ccccc2)cc1 | 33.3 (≈ 55.6 µM) | 39.6 (≈ 66.2 µM) | 53.4 (≈ 89.2 µM) | 53.2 (≈ 88.8 µM) | 44.3 (≈ 74 µM) | 58.4 (≈ 97.5 µM)
Fc1ccc(-c2nnc(-c3ccc4nc(-c5ccc(Oc6ccccc6)cc5)c(Nc5ccccc5)n4c3)o2)cc1 | 11.7 (≈ 21.7 µM) | 12.6 (≈ 23.3 µM) | 8.42 (≈ 15.6 µM) | 17.4 (≈ 32.3 µM) | 9.64 (≈ 17.9 µM) | 11.1 (≈ 20.6 µM)
Cc1ccc(-c2nc3ccc(-c4nnc(-c5ccc([N+](=O)[O-])cc5)o4)cn3c2Nc2ccccc2)cc1 | 13.4 (≈ 27.5 µM) | 11.4 (≈ 23.3 µM) | 10.2 (≈ 20.8 µM) | 15.5 (≈ 31.7 µM) | 12.6 (≈ 25.7 µM) | 9.85 (≈ 20.2 µM)
Cc1ccc(-c2nnc(-c3ccc4nc(-c5ccc(Br)cc5)c(Nc5ccccc5)n4c3)o2)cc1 | 12.4 (≈ 23.7 µM) | 11.8 (≈ 22.6 µM) | 11.3 (≈ 21.6 µM) | 16.6 (≈ 31.7 µM) | 10.2 (≈ 19.5 µM) | 12.3 (≈ 23.5 µM)
O=[N+]([O-])c1ccc(-c2nnc(-c3ccc4nc(-c5ccc(Br)cc5)c(Nc5ccccc5)n4c3)o2)cc1 | 7.37 (≈ 13.3 µM) | 8.22 (≈ 14.9 µM) | 4.12 (≈ 7.45 µM) | 12.7 (≈ 23 µM) | 5.45 (≈ 9.85 µM) | 6.36 (≈ 11.5 µM)
Cc1ccc(-c2nc3ncc(-c4nc5ccc(F)cc5[nH]4)cn3c2Nc2ccccc2)cc1 | 3.44 (≈ 7.92 µM) | 5.76 (≈ 13.3 µM) | 6.18 (≈ 14.2 µM) | 17.2 (≈ 39.5 µM) | 4.72 (≈ 10.9 µM) | 6.32 (≈ 14.5 µM)
Fc1ccc2nc(-c3cnc4nc(-c5ccc(Oc6ccccc6)cc5)c(Nc5ccccc5)n4c3)[nH]c2c1 | 10.5 (≈ 20.5 µM) | 10.4 (≈ 20.3 µM) | 6.12 (≈ 11.9 µM) | 19.8 (≈ 38.6 µM) | 7.38 (≈ 14.4 µM) | 9.43 (≈ 18.4 µM)
O=[N+]([O-])c1ccc2nc(-c3cnc4nc(-c5ccc(Br)cc5)c(Nc5ccccc5)n4c3)[nH]c2c1 | 11.7 (≈ 22.2 µM) | 11.4 (≈ 21.8 µM) | 10.6 (≈ 20.2 µM) | 15.4 (≈ 29.3 µM) | 12.2 (≈ 23.2 µM) | 9.32 (≈ 17.7 µM)
O=[N+]([O-])c1ccc(-c2cnc(-c3cnc4nc(-c5ccc(Br)cc5)c(Nc5ccccc5)n4c3)[nH]2)cc1 | 5.33 (≈ 9.65 µM) | 9.61 (≈ 17.4 µM) | 9.33 (≈ 16.9 µM) | 17.4 (≈ 31.6 µM) | 7.81 (≈ 14.1 µM) | 4.22 (≈ 7.64 µM)
Clc1ccc(-c2cnc(-c3cnc4nc(-c5ccc(Br)cc5)c(Nc5ccccc5)n4c3)[nH]2)cc1 | 3.11 (≈ 5.74 µM) | 4.28 (≈ 7.9 µM) | 1.89 (≈ 3.49 µM) | 11.6 (≈ 21.5 µM) | 1.82 (≈ 3.36 µM) | 1.76 (≈ 3.25 µM)
Cc1ccc(-c2cnc(-c3cnc4nc(-c5ccc(Br)cc5)c(Nc5ccccc5)n4c3)[nH]2)cc1 | 8.11 (≈ 15.6 µM) | 11.7 (≈ 22.4 µM) | 10.8 (≈ 20.8 µM) | 15.6 (≈ 29.8 µM) | 11.4 (≈ 22 µM) | 9.49 (≈ 18.2 µM)
Cc1ccc(-c2nc3ncc(-c4nnc(-c5ccc(F)cc5)o4)cn3c2Nc2ccccc2)cc1 | 2.78 (≈ 6.01 µM) | 4.58 (≈ 9.9 µM) | 5.29 (≈ 11.4 µM) | 15.3 (≈ 33.1 µM) | 3.65 (≈ 7.89 µM) | 5.47 (≈ 11.8 µM)
O=[N+]([O-])c1ccc(-c2nnc(-c3cnc4nc(-c5ccc(Br)cc5)c(Nc5ccccc5)n4c3)o2)cc1 | 3.12 (≈ 5.63 µM) | 6.18 (≈ 11.1 µM) | 2.23 (≈ 4.02 µM) | 11.2 (≈ 20.2 µM) | 4.45 (≈ 8.03 µM) | 3.35 (≈ 6.04 µM)
Cc1ccc(-c2nnc(-c3cnc4nc(-c5ccc(Br)cc5)c(Nc5ccccc5)n4c3)o2)cc1 | 8.56 (≈ 16.4 µM) | 8.71 (≈ 16.6 µM) | 6.43 (≈ 12.3 µM) | 13.6 (≈ 26 µM) | 7.64 (≈ 14.6 µM) | 5.31 (≈ 10.1 µM)
CC1(C)S[C@@H]2[C@H](NC(=O)[C@H](N)c3ccc(O)cc3)C(=O)N2[C@H]1C(=O)O [AMOXICILLIN] | 16.4 (≈ 45 µM) | 1.22 (≈ 3.34 µM) | 3.65 (≈ 9.99 µM) | 2.75 (≈ 7.53 µM) | 14.5 (≈ 39.8 µM) | 13.3 (≈ 36.5 µM)
CN[C@H](CC(C)C)C(=O)N[C@H]1C(=O)N[C@@H](CC(N)=O)C(=O)N[C@H]2C(=O)N[C@H]3C(=O)N[C@H](C(=O)N[C@H](C(=O)O)c4cc(O)cc(O)c4-c4cc3ccc4O)[C@H](O)c3ccc(c(Cl)c3)Oc3cc2cc(c3O[C@@H]2O[C@H](CO)[C@@H](O)[C@H](O)[C@H]2O[C@H]2C[C@](C)(N)[C@H](O)[C@H](C)O2)Oc2ccc(cc2Cl)[C@H]1O [VANCOMYCIN] | 6.65 (≈ 4.59 µM) | 4.21 (≈ 2.9 µM) | 0.52 (≈ 0.359 µM) | 6.37 (≈ 4.4 µM) | 23.5 (≈ 16.2 µM) | 2.75 (≈ 1.9 µM)

Continued by falling MIC (Escherichia coli), values first:

MIC (Escherichia coli) [µg/mL] | MIC (Enterococcus faecalis) [µg/mL] | MIC (Klebsiella aerogenes) [µg/mL] | MIC (Priestia megaterium) [µg/mL] | MIC (Pseudomonas aeruginosa) [µg/mL] | MIC (Staphylococcus aureus) [µg/mL] | SMILES
2.78 (≈ 5.39 µM) | 5.87 (≈ 11.4 µM) | 2.75 (≈ 5.33 µM) | 13.7 (≈ 26.6 µM) | 2.55 (≈ 4.94 µM) | 1.84 (≈ 3.57 µM) | Clc1ccc2nc(-c3cnc4nc(-c5ccc(Br)cc5)c(Nc5ccccc5)n4c3)[nH]c2c1
2.34 (≈ 4.3 µM) | 5.37 (≈ 9.87 µM) | 3.16 (≈ 5.81 µM) | 8.45 (≈ 15.5 µM) | 1.56 (≈ 2.87 µM) | 2.45 (≈ 4.51 µM) | Clc1ccc(-c2nnc(-c3cnc4nc(-c5ccc(Br)cc5)c(Nc5ccccc5)n4c3)o2)cc1
2.34 (≈ 5.16 µM) | 27.9 (≈ 61.6 µM) | 28.2 (≈ 62.1 µM) | 128 (≈ 282 µM) | 17.2 (≈ 38 µM) | 33.9 (≈ 74.7 µM) | C=CC1=C(C(=O)O)N2C(=O)[C@@H](NC(=O)/C(=N\OCC(=O)O)c3csc(N)n3)[C@H]2SC1 [CEFIXIME]
2.29 (≈ 4.59 µM) | 6.64 (≈ 13.3 µM) | 2.25 (≈ 4.51 µM) | 11.7 (≈ 23.5 µM) | 2.85 (≈ 5.71 µM) | 1.23 (≈ 2.46 µM) | Fc1ccc2nc(-c3cnc4nc(-c5ccc(Br)cc5)c(Nc5ccccc5)n4c3)[nH]c2c1
2.15 (≈ 4.31 µM) | 5.23 (≈ 10.5 µM) | 2.05 (≈ 4.11 µM) | 10.2 (≈ 20.6 µM) | 3.44 (≈ 6.9 µM) | 1.51 (≈ 3.03 µM) | Fc1ccc2nc(-c3ccc4nc(-c5ccc(Br)cc5)c(Nc5ccccc5)n4c3)[nH]c2c1
1.42 (≈ 2.63 µM) | 2.96 (≈ 5.47 µM) | 1.17 (≈ 2.16 µM) | 9.13 (≈ 16.9 µM) | 2.52 (≈ 4.66 µM) | 0.93 (≈ 1.72 µM) | Clc1ccc(-c2cnc(-c3ccc4nc(-c5ccc(Br)cc5)c(Nc5ccccc5)n4c3)[nH]2)cc1
1.33 (≈ 2.54 µM) | 3.17 (≈ 6.05 µM) | 1.55 (≈ 2.96 µM) | 8.34 (≈ 15.9 µM) | 2.12 (≈ 4.04 µM) | 0.72 (≈ 1.37 µM) | Fc1ccc(-c2cnc(-c3ccc4nc(-c5ccc(Br)cc5)c(Nc5ccccc5)n4c3)[nH]2)cc1
1.33 (≈ 2.52 µM) | 1.92 (≈ 3.64 µM) | 0.94 (≈ 1.78 µM) | 5.45 (≈ 10.3 µM) | 1.87 (≈ 3.55 µM) | 0.64 (≈ 1.21 µM) | Fc1ccc(-c2nnc(-c3cnc4nc(-c5ccc(Br)cc5)c(Nc5ccccc5)n4c3)o2)cc1
1.15 (≈ 2.19 µM) | 4.21 (≈ 8.01 µM) | 1.11 (≈ 2.11 µM) | 9.17 (≈ 17.5 µM) | 2.34 (≈ 4.45 µM) | 0.63 (≈ 1.2 µM) | Fc1ccc(-c2cnc(-c3cnc4nc(-c5ccc(Br)cc5)c(Nc5ccccc5)n4c3)[nH]2)cc1
1.11 (≈ 2.11 µM) | 1.57 (≈ 2.98 µM) | 0.85 (≈ 1.61 µM) | 4.97 (≈ 9.44 µM) | 2.43 (≈ 4.62 µM) | 0.51 (≈ 0.969 µM) | Fc1ccc(-c2nnc(-c3ccc4nc(-c5ccc(Br)cc5)c(Nc5ccccc5)n4c3)o2)cc1
